The values below come from ChEMBL document CHEMBL1125594 (J Med Chem, 1991).

Structures are written as SMILES.

The test system of assay [1] is P388. Put plainly: Antitumor potency on P388 leukemia cells in culture. Conditions: Mus musculus. Format: functional, cell-based. In a few lines:
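P388 cells (ATCC CCL-46) plated as a single-cell suspension at 300 cells/well. Drugs in DMSO, serially diluted in PBS pH 7.4 in half-log steps, were added on day 1 (final DMSO ≤0.1%). Exposure 6 days at 37 °C, 5% CO2. MTT was added for 4 h, formazan dissolved in DMSO, absorbance read at 570 nm as % of untreated control. 6 wells per concentration, ≥2 assays, IC50 averaged.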

Assay [2] relates to Nucleic Acid. Put plainly: Antitumor potency on human colon WIDR cell lines. It is filed as functional, cell-based. In a few lines: (§1)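 Human lines kept in RPMI-1640 with 5% FBS, L-glutamine and penicillin/streptomycin; seeded as single-cell suspensions at 2000 (MCF-7), 500 (WiDr) or 750 (2780) cells/well. Drugs in DMSO, serially diluted in PBS pH 7.4 in half-log steps, were added on day 2 (final DMSO ≤0.1%). Exposure 6 days at 37 °C, 5% CO2. MTT was added for 4 h, formazan dissolved in DMSO, A570 read as % of untreated control. 6 wells per concentration, ≥2 assays, IC50s averaged.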

The species named for assay [3] is Mus musculus. Put plainly: Minimum effective dose was measured against P388 leukemia in mice. It is filed as functional.
Assay [4] deals with Nucleic Acid. Put plainly: Antitumor potency on human breast MCF-7 cell lines. Format: functional, cell-based. Conditions: MCF7. The gist of the method: as §1
For assay [5], the system named is Nucleic Acid. Put plainly: Antitumor potency on human ovarian 2780 cell lines. It is filed as functional. In a few lines: as §1

The term IC50 denotes the point on the concentration scale where inhibition reaches its midpoint.

Turning to `CO[C@@]12C(COC(N)=O)C3=C(C(=O)C(C)=C(OCc4ccccc4)C3=O)N1CC1NC12` (some centres undefined), the IC50 in assay [1] was 0.018 nM; in assay [2], 0.13 nM; in assay [4] it was 1.43 nM; in assay [5], 0.26 nM. For the same compound, the MED in assay [3] was determined as 0.24 µmol/kg.

For `COCCOCCOC1=C(C)C(=O)C2=C(C1=O)C(COC(N)=O)[C@@]1(OC)C3NC3CN21` (some centres undefined), the IC50 in assay [1] is 4.1 nM; in assay [2] it was 4.57 nM; in assay [4], 8.22 nM; in assay [5], 4.57 nM. Also, the MED in assay [3] came out at 0.11 µmol/kg.

As for `CO[C@@]12C(COC(N)=O)c3c(O)c(/N=C4\C=CC(=O)C([N+](=O)[O-])=C4)c(C)c(O)c3N1CC1NC12` (some centres undefined), the IC50 was 25.5 nM in assay [2], 22.7 nM in assay [4] and 10.8 nM in assay [5].

With `CO[C@@]12C(COC(N)=O)C3=C(C(=O)C(C)=C(OC4CC4)C3=O)N1CC1NC12` (some centres undefined), the IC50 in assay [1] amounted to 0.63 nM; in assay [2], 0.21 nM; in assay [4], 1.12 nM; in assay [5], 0.56 nM. Besides, the MED in assay [3] was found to be 0.13 µmol/kg.

With `CO[C@@]12C(COC(N)=O)C3=C(C(=O)C(C)=C(NCCc4ccccn4)C3=O)N1CC1NC12` (some centres undefined), the IC50 in assay [1] was found to be 53.5 nM; in assay [2], 26.2 nM; in assay [4], 22.8 nM; in assay [5], 77.4 nM.

For the compound `CO[C@@]12C(COC(N)=O)C3=C(C(=O)C(C)=C(NCCc4ccco4)C3=O)N1CC1NC12` (some centres undefined), the IC50 in assay [1] stood at 26.6 nM; in assay [2] it was 40.3 nM; in assay [4] it was 36.6 nM; in assay [5], 59.5 nM.

For the compound `CO[C@@]12C(COC(N)=O)C3=C(C(=O)C(C)=C(Nc4ccc(I)cc4)C3=O)N1CC1NC12` (some centres undefined), the IC50 in assay [1] turned out to be 1.62 nM; in assay [2], 0.63 nM; in assay [4], 2.84 nM; in assay [5], 1.6 nM.

With `CO[C@@]12C(COC(N)=O)C3=C(C(=O)C(C)=C(OCCOCCO)C3=O)N1CC1NC12` (some centres undefined), the IC50 in assay [1] was found to be 18.7 nM; in assay [2], 25.8 nM; in assay [4], 80.6 nM; in assay [5], 36.6 nM. Further, the MED in assay [3] was 0.3 µmol/kg.

For `CO[C@@]12C(COC(N)=O)C3=C(C(=O)C(C)=C(Nc4ccc(Br)cc4)C3=O)N1CC1NC12` (some centres undefined), the IC50 was 1.92 nM in assay [1], 1.19 nM in assay [2], 2.66 nM in assay [4] and 1.84 nM in assay [5].

With `CO[C@@]12C(COC(N)=O)c3c(O)c(N=C4C=CC(=O)C=C4)c(C)c(O)c3N1CC1NC12` (some centres undefined), the IC50 in assay [1] was 5.86 nM; in assay [2], 6.3 nM; in assay [4], 16.9 nM; in assay [5], 16.4 nM.

Turning to `CO[C@@]12C(COC(N)=O)c3c(O)c(N=C4C=CC(=N)C=C4)c(C)c(O)c3N1CC1NC12` (some centres undefined), the IC50 was found to be 18.8 nM in assay [1], 28.8 nM in assay [2], 13.1 nM in assay [4] and 50 nM in assay [5].

With `CO[C@@]12C(COC(N)=O)C3=C(C(=O)C(C)=C(OCCSSCCO)C3=O)N1CC1NC12` (some centres undefined), the IC50 in assay [1] turned out to be 1.87 nM; in assay [2], 1.48 nM; in assay [4], 3.92 nM; in assay [5] it was 1.36 nM. Further, the MED in assay [3] is 0.026 µmol/kg.

For `CO[C@@]12C(COC(N)=O)C3=C(C(=O)C(C)=C(OCCO)C3=O)N1CC1NC12` (some centres undefined), the IC50 in assay [1] was determined as 0.71 nM; in assay [2], 4.22 nM; in assay [4], 3.69 nM; in assay [5], 6.85 nM. In assay [3], this compound yielded an MED of 0.017 µmol/kg.

In the case of `CO[C@@]12C(COC(N)=O)C3=C(C(=O)C(C)=C(OCC4CCC4)C3=O)N1CC1NC12` (some centres undefined), the half-inhibitory concentration (IC50) came out at 0.41 nM in assay [1], 0.19 nM in assay [2], 0.21 nM in assay [4] and 0.27 nM in assay [5]. In addition, the MED in assay [3] came to 0.99 µmol/kg.

As for `CO[C@@]12C(COC(N)=O)C3=C(C(=O)C(C)=C(OCCSc4ccccc4)C3=O)N1CC1NC12` (some centres undefined), the IC50 worked out at 1.21 nM in assay [1], 0.15 nM in assay [2], 1.4 nM in assay [4] and 0.53 nM in assay [5]. In assay [3], this compound registered an MED of 6.73.

For `CO[C@@]12C(COC(N)=O)C3=C(C(=O)C(C)=C(NCCCO)C3=O)N1CC1NC12` (some centres undefined), the IC50 was 459 nM in assay [1], 102 nM in assay [2], 132 nM in assay [4] and 76.4 nM in assay [5].

As for `CO[C@@]12C(COC(N)=O)c3c(O)c(/N=C4\C=CC(=O)C(I)=C4)c(C)c(O)c3N1CC1NC12` (some centres undefined), the IC50 is 6.52 nM in assay [2], 16.3 nM in assay [4] and 29 nM in assay [5].

On to `CO[C@@]12C(COC(N)=O)C3=C(C(=O)C(C)=C(Nc4cccc(I)c4)C3=O)N1CC1NC12` (some centres undefined), for which the IC50 is 1.42 nM in assay [1], 0.21 nM in assay [2], 1.87 nM in assay [4] and 1.68 nM in assay [5].

`CO[C@@]12C(COC(N)=O)C3=C(C(=O)C(C)=C(Nc4ccccc4)C3=O)N1CC1NC12` (some centres undefined): the 50% inhibitory concentration (IC50) in assay [1] turned out to be 1.71 nM; in assay [2], 1.09 nM; in assay [4] it was 1.32 nM; in assay [5] it was 2.6 nM.

For `CO[C@@]12C(COC(N)=O)C3=C(C(=O)C(C)=C(Nc4ccc5[nH]ccc5c4)C3=O)N1CC1NC12` (some centres undefined), the IC50 in assay [2] is 1.07 nM; in assay [4], 1.1 nM; in assay [5], 3.1 nM.

With `CO[C@@]12C(COC(N)=O)C3=C(C(=O)C(C)=C(OCCOc4ccccc4)C3=O)N1CC1NC12` (some centres undefined), the half-maximal inhibitory concentration (IC50) came to 0.082 nM in assay [1], 0.12 nM in assay [2], 0.72 nM in assay [4] and 0.16 nM in assay [5]. The compound also showed an MED in assay [3] of 3.5 µmol/kg.

With `C#CCNC1=C(C)C(=O)C2=C(C1=O)C(COC(N)=O)[C@@]1(OC)C3NC3CN21` (some centres undefined), the half-inhibitory concentration (IC50) in assay [1] was 9.7 nM; in assay [2], 3.9 nM; in assay [4] it was 4.4 nM; in assay [5] it was 2.1 nM.

As for `CO[C@@]12C(COC(N)=O)c3c(O)c(/N=C4/C=CN=N4)c(C)c(O)c3N1CC1NC12` (some centres undefined), the IC50 in assay [1] came out at 15.5 nM; in assay [2], 13 nM; in assay [4], 72.4 nM; in assay [5] it was 38.5 nM.

Regarding `CO[C@@]12C(COC(N)=O)C3=C(C(=O)C(C)=C(OCC4CC4)C3=O)N1CC1NC12` (some centres undefined), the IC50 in assay [1] was 0.31 nM; in assay [2] it was 0.16 nM; in assay [4], 0.51 nM; in assay [5], 0.45 nM. Also, the MED in assay [3] stood at 1.03 µmol/kg.

Consider `CO[C@@]12C(COC(N)=O)C3=C(C(=O)C(C)=C(Nc4nc(C)cs4)C3=O)N1CC1NC12` (some centres undefined), for which the IC50 came out at 0.5 nM in assay [1], 1.32 nM in assay [2], 3.13 nM in assay [4] and 1.74 nM in assay [5].

With `CO[C@@]12C(COC(N)=O)C3=C(C(=O)C(C)=C(Nc4ccc([N+](=O)[O-])cc4)C3=O)N1CC1NC12` (some centres undefined), the IC50 in assay [1] came out at 0.44 nM; in assay [2], 0.42 nM; in assay [4] it was 1.53 nM; in assay [5], 0.59 nM.

For the compound `CO[C@@]12C(COC(N)=O)C3=C(C(=O)C(C)=C(Nc4ccc(F)cc4)C3=O)N1CC1NC12` (some centres undefined), the IC50 in assay [1] worked out at 3.03 nM; in assay [2], 1.63 nM; in assay [4] it was 1.77 nM; in assay [5], 3.03 nM.

`COC1=C(C)C(=O)C2=C(C1=O)[C@@H](COC(N)=O)[C@@]1(OC)[C@H]3N[C@H]3CN21` [MITOMYCIN A]: the IC50 in assay [1] came out at 0.24 nM; in assay [2], 0.052 nM; in assay [4] it was 0.63 nM; in assay [5], 0.22 nM. The MED in assay [3] was 0.14 µmol/kg.

With `CO[C@@]12[C@H](COC(N)=O)C3=C(C(=O)C(C)=C(N)C3=O)N1C[C@@H]1N[C@@H]12` [MITOMYCIN], the IC50 in assay [1] was 50.8 nM; in assay [2], 13 nM; in assay [4], 32.2 nM; in assay [5], 14.8 nM.
